This note sets out measurements from ChEMBL document CHEMBL1132135, “Potent, orally absorbed glucagon receptor antagonists” (Bioorg Med Chem Lett, 1999).

The nature of series [1]: Inhibition of p38 kinase at 40 uM.
Series [2] deals with Glucagon receptor (Mus musculus) (UniProt Q61606). As to the kind of experiment: (§1) Binding affinity towards glucagon receptor determined by reduction in binding of 125 I-glucagon to the murine glucagon receptor (mGLUR) expressed on CHO cells in presence of Mg+2 at 1 uM. The series is classed as cell-based.
Series [3] has as its target T1, Glucagon receptor (Homo sapiens, UniProt P47871). In words: biochemical. In kind it is cell-based, CHO.
Series [4] deals with T1, Glucagon receptor. As to the kind of experiment: Binding affinity towards glucagon receptor determined by reduction in binding of [125I]glucagon to the human glucagon receptor (GGR) expressed on CHO cells in presence of Mg+2. The series is classed as cell-based. The gist of the method: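 Radioligand binding to the glucagon receptor was run with 5 mM Mg2+ added, described as a physiological concentration.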

Series [5] addresses T2, Glucagon receptor (Mus musculus, UniProt Q61606). In words: Binding affinity towards glucagon receptor determined by reduction in binding of [125I]glucagon to the murine glucagon receptor (GGR) expressed on CHO cells in absence of Mg+2. The series is classed as cell-based.
Series [6] is described as follows: Selectivity ratio between the binding value of human glucagon receptor (GGR) with Mg+2 and the value of p38 kinase.
Series [7] can be described thus: Concentration in plasma (systemic) following oral dose in mouse at 2 hr. In kind it is ADME, organism-based. The gist of the method:
(§2)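 Oral gavage in CD1 mice at 50 mg/kg, vehicle 5% PEG-400/5% Tween-80/90% water, 10 mL/kg. At each time point mice were CO2-anesthetized and bled by cardiac puncture at sacrifice. Samples were heparinized, kept at 0 °C for up to 2 h, then centrifuged to plasma. Plasma proteins were precipitated with acetonitrile and analyzed by HPLC.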

For series [8], the target named is T2, Glucagon receptor. In words: Binding affinity towards glucagon receptor determined by reduction in binding of 125 I-glucagon to the murine glucagon receptor (mGLUR) expressed on CHO cells in presence of Mg+2. In kind it is cell-based. The gist of the method:
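Mg2+ added at 5 mM, a physiological level, to the binding medium. IC50 reported in µM, with the number of determinations noted; where no IC50 was reached, percent inhibition is given at a single tested concentration.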

Series [9] in a line: Concentration in plasma (systemic) following oral dose in mouse at 4 hr. The series is classed as ADME, organism-based. The gist of the method:
as §2

A short description of series [10]: Concentration in plasma (systemic) following oral dose in mouse at 6 hr. The series is classed as ADME, organism-based. The gist of the method:
as §2

The nature of series [11]: Concentration in plasma (systemic) following oral dose in mouse at 0.25 hr. In kind it is ADME, organism-based. Put shortly: as §2
A short description of series [12]: Concentration in plasma (systemic) following oral dose in rats at 0.25 hr. In kind it is ADME, organism-based. To be noted: rat. Put shortly:
(§3)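 Fasted male Sprague-Dawley rats (300-400 g) were gavaged at 3.0 mg/kg, using a 0.3 mg/mL solution in 5% PEG-400/5% Tween-80/90% water at 10 mL/kg. At each time point animals were CO2-anesthetized. Portal vein blood was drawn first, then cardiac puncture at sacrifice. Samples were heparinized, held at 0 °C for up to 2 h, then centrifuged. Plasma proteins were precipitated with acetonitrile and analyzed by LC/MS/MS.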

Series [13] is described as follows: Concentration in plasma (portal) following oral dose in rats at 1 hr. To be noted: rat. In kind it is ADME, organism-based. Put shortly: as §3
A short description of series [14]: Concentration in plasma (systemic) following oral dose in rats at 1 hr. In kind it is ADME, organism-based. The conditions noted are these: rat. Put shortly:
as §3

Series [15] is described as follows: Concentration in plasma (systemic) following oral dose in rats at 2 hr. The series is classed as ADME, organism-based. The conditions noted are these: rat. The gist of the method:
as §3

Series [16] can be described thus: Concentration in plasma (systemic) following oral dose in mouse at 24 hr. In kind it is ADME, organism-based. Put shortly: as §2
Series [17] in a line: Concentration in plasma (systemic) following oral dose in mouse at 1 hr. The series is classed as ADME, organism-based. The gist of the method: as §2
Series [18] in a line: Concentration in plasma (portal) following oral dose in rats at 2 hr. To be noted: rat. The series is classed as ADME, organism-based. The gist of the method: as §3
The nature of series [19]: Concentration in plasma (portal) following oral dose in rats at 0.25 hr. In kind it is ADME, organism-based. The conditions noted are these: rat. The gist of the method:
as §3

The target of series [20] is Mitogen-activated protein kinase 14 (Homo sapiens, UniProt Q16539). In words: Inhibitory activity against p38-alpha kinase.
In series [21] the target is T2, Glucagon receptor. As to the kind of experiment: Binding affinity towards glucagon receptor determined by reduction in binding of 125 I-glucagon to the murine glucagon receptor (mGLUR) expressed on CHO cells in absence of Mg. The series is classed as cell-based.
Series [22] has as its target T2, Glucagon receptor. Described as §1. In kind it is cell-based.
A short description of series [23]: Inhibition of p38 kinase at 2 uM.
Series [24] addresses T1, Glucagon receptor. As to the kind of experiment: Binding affinity towards glucagon receptor determined by reduction in binding of 125 I-glucagon to the human glucagon receptor (hGLUR) expressed on CHO cells in absence of Mg+2 at 2 uM. The series is classed as cell-based.
The nature of series [25]: Inhibition of p38 kinase at 1 uM.
The nature of series [26]: Inhibition of p38 kinase at 10 uM.
Series [27] in a line: Inhibition of p38 kinase. The conditions noted are these: concentration not given here.
Series [28] concerns the target T2, Glucagon receptor. As to the kind of experiment: Binding affinity towards glucagon receptor determined by reduction in binding of 125 I-glucagon to the murine glucagon receptor (mGLUR) expressed on CHO cells in presence of Mg+2 at 3 uM.
A short description of series [29]: Inhibition of p38 kinase at 5 uM.

pIC50: −log10 of the molar value.

T2 sequence (Q61606 whole entry): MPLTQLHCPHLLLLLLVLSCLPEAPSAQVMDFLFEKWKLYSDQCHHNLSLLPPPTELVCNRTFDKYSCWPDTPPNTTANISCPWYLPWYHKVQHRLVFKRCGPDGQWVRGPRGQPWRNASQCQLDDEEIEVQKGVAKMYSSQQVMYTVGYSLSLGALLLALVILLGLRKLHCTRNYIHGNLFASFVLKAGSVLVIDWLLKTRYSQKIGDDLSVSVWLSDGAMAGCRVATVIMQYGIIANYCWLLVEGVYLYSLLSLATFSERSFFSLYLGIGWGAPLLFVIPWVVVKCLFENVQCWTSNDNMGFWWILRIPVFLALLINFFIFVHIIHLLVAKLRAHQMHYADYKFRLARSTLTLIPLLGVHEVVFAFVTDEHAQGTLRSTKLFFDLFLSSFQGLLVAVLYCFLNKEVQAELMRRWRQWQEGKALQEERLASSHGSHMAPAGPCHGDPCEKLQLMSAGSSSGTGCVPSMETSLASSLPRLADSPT
Chain of Mitogen-activated protein kinase 14 (Q16539 whole entry): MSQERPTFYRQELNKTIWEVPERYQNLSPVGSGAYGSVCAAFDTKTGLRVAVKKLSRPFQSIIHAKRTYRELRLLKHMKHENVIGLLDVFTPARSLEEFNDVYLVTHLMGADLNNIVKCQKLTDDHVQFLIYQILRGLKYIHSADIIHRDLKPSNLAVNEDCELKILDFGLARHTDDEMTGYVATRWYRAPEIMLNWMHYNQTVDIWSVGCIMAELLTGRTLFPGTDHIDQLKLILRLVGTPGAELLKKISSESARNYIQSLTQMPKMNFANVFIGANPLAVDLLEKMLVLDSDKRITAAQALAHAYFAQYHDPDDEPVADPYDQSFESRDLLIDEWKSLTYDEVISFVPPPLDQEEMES
T1 sequence (P47871 whole entry): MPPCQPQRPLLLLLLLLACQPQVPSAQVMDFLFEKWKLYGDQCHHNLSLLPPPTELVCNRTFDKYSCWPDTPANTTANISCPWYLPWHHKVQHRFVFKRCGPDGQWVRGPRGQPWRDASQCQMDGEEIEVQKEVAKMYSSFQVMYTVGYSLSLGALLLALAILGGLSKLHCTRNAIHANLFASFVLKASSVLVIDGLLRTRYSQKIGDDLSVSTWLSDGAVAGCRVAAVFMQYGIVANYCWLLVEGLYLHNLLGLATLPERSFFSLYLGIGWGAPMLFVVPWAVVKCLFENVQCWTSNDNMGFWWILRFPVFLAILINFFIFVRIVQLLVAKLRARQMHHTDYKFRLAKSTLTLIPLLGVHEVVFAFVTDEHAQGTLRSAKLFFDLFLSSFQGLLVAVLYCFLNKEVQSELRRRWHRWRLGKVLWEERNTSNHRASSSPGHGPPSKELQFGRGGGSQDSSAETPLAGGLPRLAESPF
Chain of Glucagon receptor (Mus musculus) (Q61606 whole entry): as the sequence (Q61606 whole entry) above

What is called inhibition is the drop in the measured response relative to a control, in per cent. For orientation: pIC50 means the negative decadic logarithm of the IC50, by convention in mol/L. Turning to `O=C(OCc1ccccc1)c1cc(-c2ccc(Cl)cc2)[nH]c1-c1ccncc1`, the results for the inhibition in series [1] and in series [2] were 69% and 8%, respectively. Besides, the pIC50 against Glucagon receptor [3] is 7.22; at Glucagon receptor [4], 5.89; at Glucagon receptor [5], 6.10.
As for `CCCOc1ccc(Br)cc1-c1cc(-c2ccc(Cl)cc2)[nH]c1-c1ccncc1`, in series [6], the Ratio came out at 0.12. Also, the concentration at 2 h is 11700 nM in series [7], 840 nM in series [15] and 1400 nM in series [18]. The pIC50 was 6.60 at Glucagon receptor [8]; 8.15 at Glucagon receptor [3]; 6.77 on Glucagon receptor [4]; 5.84 in series [20]; 7.43 on Glucagon receptor [5]. The concentration at 4 h in [9] came to 16500 nM. Further, the concentration at 6 h in [10] came to 13100 nM. Besides, the concentration at 0.25 h in [11] is 1700 nM; in series [12], 9 nM; in series [19], 25 nM. Besides, the values for the concentration at 1 h in series [13], in [14] and in series [17] were 1240 nM, 590 nM and 15200 nM, respectively. Moreover, the concentration at 24 h in series [16] came to 700 nM.
As to `Clc1ccc(-c2cc(-c3cccc(Br)c3)c(-c3ccncc3)[nH]2)cc1`, in series [6], the Ratio amounted to 21.2. Also, the inhibition in [2] was 48%. Further, the pIC50 on Glucagon receptor [3] is 6.82; on Glucagon receptor [21], 6.64; at Glucagon receptor [4], 5.77; in series [20], 7.10.
The term Inhibition denotes how much of the control response was suppressed. For `Fc1ccc(-c2cc(-c3ccc(F)cc3)c(-c3ccncc3)[nH]2)cc1`, the Ratio in series [6] came to 1. Moreover, the Inhibition at Glucagon receptor [22] was found to be 7%. The pIC50 was 7.05 on Glucagon receptor [3], 6.46 at Glucagon receptor [4], 6.47 in series [20] and 6.37 at Glucagon receptor [5].
Take `C[S+]([O-])c1ccc(-c2nc(-c3ccc(F)cc3)c(-c3ccncc3)[nH]2)cc1` (stereo not drawn) [SB-203580]: in series [23], the pIC50 was 7.43. The same molecule gave an inhibition on Glucagon receptor [24] of 18%.
As for `CCCCOc1ccccc1-c1cc(-c2ccc(Cl)cc2)[nH]c1-c1ccncc1`, the pIC50 was 5.92 on Glucagon receptor [8], 8.00 against Glucagon receptor [3], 6.74 on Glucagon receptor [4] and 7.10 on Glucagon receptor [5]. In addition, the inhibition in series [25] is 16%.
Regarding `CCCOc1ccc(Cl)cc1-c1cc(-c2ccc(Cl)cc2)[nH]c1-c1ccncc1`, the pIC50 at Glucagon receptor [8] was 6.00; against Glucagon receptor [3], 8.22; on Glucagon receptor [4], 6.77; at Glucagon receptor [5], 7.30. Also, the inhibition in [26] was found to be 31%.
`CCCOc1cccc(OCCC)c1-c1cc(-c2ccc(Cl)cc2)[nH]c1-c1ccncc1`: the pIC50 was less than 5.52 at Glucagon receptor [8], 7.40 against Glucagon receptor [3], 6.54 on Glucagon receptor [4] and 6.17 on Glucagon receptor [5]. The inhibition in series [27] was found to be 5%.
Regarding `Clc1ccc(-c2cc(-c3ccc(Cl)cc3)c(-c3ccncc3)[nH]2)cc1`, the Ratio in series [6] was 5. Moreover, the Inhibition on Glucagon receptor [28] worked out at 42%. In addition, the negative logarithm of the IC50 (pIC50) was 6.72 against Glucagon receptor [3], 6.09 at Glucagon receptor [4], 6.80 in [20] and 6.66 on Glucagon receptor [5].
In turn, `CCCNc1ccccc1-c1cc(-c2ccc(Cl)cc2)[nH]c1-c1ccncc1` returned an inhibition in series [29] of 52%. For the same molecule, the pIC50 on Glucagon receptor [8] was less than 5.52; against Glucagon receptor [3], 7.70; at Glucagon receptor [4], 6.57; on Glucagon receptor [5], 6.36.
